Experimental findings from ChEMBL document CHEMBL1126909, “Synthesis and pharmacological examination of benzofuran, indan, and tetralin analogues of 3,4-(methylenedioxy)amphetamine” (J Med Chem, 1993) are described below.

Holding throughout (format): functional
The subject of assay [1] is Rattus norvegicus. Nature of the assay: Tested for drug-discrimination stimulus effect at 0.215 mg/kg in S-1c trained animals; 0.23-0.57. In short, it runs like this:
(§1)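 Male Sprague-Dawley rats (175–200 g) held at about 80% of free-feeding weight were trained on two levers to tell (S)-1c·HCl 1.75 mg/kg from saline. Test drugs were given in 0.9% saline, ip, 30 min before sessions run under extinction. A session ended at 50 presses on one lever, or was scored disrupted if not done within 5 min. %SDL counts nondisrupted rats. ED50 and 95% CI were derived by Litchfield–Wilcoxon.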

For assay [2], the system named is Rattus norvegicus. Nature of the assay: Percentage of nondisrupted animals selecting drug liver in S-1c trained at 0.643 mg/kg; SDL.
The test system of assay [3] is Rattus norvegicus. The experiment in a line: Percentage of nondisrupted animals selecting drug liver in S-1c trained at 0.857 mg/kg; SDL.
Assay [4] relates to Rattus norvegicus. Nature of the assay: Number of animals tested to that of number of animals disrupted in 3 trained at 0.214 mg/kg; Number of animals tested=12. The essentials:
(§2)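 Drug-discrimination rats were male Sprague-Dawley, 175–200 g, kept at about 80% of free-feeding weight. They were trained against saline on (S)-1c·HCl 1.75 mg/kg, 3·HCl 1.71 mg/kg or (S)-amphetamine sulfate 1 mg/kg. Test drug was given ip in 0.9% saline at 1 mL/kg, 30 min before sessions run under extinction. A session ended at 50 presses on one lever; failing 50 presses within 5 min was scored as disrupted.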

For assay [5], the system named is Rattus norvegicus. The experiment in a line: Percentage of nondisrupted animals selecting drug liver in 3 trained at 0.214 mg/kg; SDL. In short, it runs like this:
(§3)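 Rats and training are as above: male Sprague-Dawley, food-restricted, with training doses per drug group. Test drug was given ip in saline 30 min before extinction sessions. %SDL is the share of nondisrupted rats reaching 50 presses on the drug lever. A rat not completing 50 presses in 5 min was scored as disrupted.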

Assay [6] deals with Rattus norvegicus. Nature of the assay: Number of animals tested to that of number of animals disrupted in S-1c trained at 0.215 mg/kg; Number of animals tested=10. In short, it runs like this:
as §2

The test system of assay [7] is Rattus norvegicus. The experiment in a line: Number of animals tested to that of number of animals disrupted in 3 trained at 0.429 mg/kg; Number of animals tested=12. The essentials: as §2
Assay [8] relates to Rattus norvegicus. Nature of the assay: Number of animals tested to that of number of animals disrupted in S-1c trained at 0.643 mg/kg; Number of animals tested=12.
For assay [9], the system named is Rattus norvegicus. The experiment in a line: Number of animals tested to that of number of animals disrupted in S-1c trained at 0.108 mg/kg; Number of animals tested=7. In short, it runs like this:
as §2

The subject of assay [10] is Rattus norvegicus. Nature of the assay: Number of animals tested to that of number of animals disrupted in 3 trained at 0.857 mg/kg; Number of animals tested=12. In short, it runs like this: as §2
For assay [11], the system named is Rattus norvegicus. The experiment in a line: Percentage of nondisrupted animals selecting drug liver in 3 trained at 0.643 mg/kg; SDL. In short, it runs like this: as §3
For assay [12], the system named is Rattus norvegicus. Nature of the assay: Percentage of nondisrupted animals selecting drug liver in S-1c trained at 0.108 mg/kg; SDL. The essentials:
as §3

The species named for assay [13] is Rattus norvegicus. The experiment in a line: Inhibitory concentration against [3H]- NE uptake in crude rat synaptosomes. Conditions: Brain. In short, it runs like this:
(§4)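 Crude synaptosomes from male Sprague-Dawley rat tissue homogenised in ice-cold isotonic sucrose. Preincubated 5 min at 37 °C under aeration with pargyline (final 100 μM), then chilled. Tritiated transmitter added at 10 nM final and uptake run 5 min at 37 °C. Catecholamine buffer had 0.06 mM ascorbate. Filtered and counted by scintillation. 9–10 concentrations in triplicate, 3–4 experiments, four-parameter logistic fit for IC50 ± SEM.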

Assay [14] deals with Rattus norvegicus. The experiment in a line: Percentage of nondisrupted animals selecting drug liver in 3 trained at 1.286 mg/kg; SDL. The essentials: as §3
The species named for assay [15] is Rattus norvegicus. The experiment in a line: Inhibitory concentration against [3H]- 5-HT uptake in crude rat synaptosomes. Conditions: Brain. In short, it runs like this: as §4
The subject of assay [16] is Rattus norvegicus. The experiment in a line: Number of animals tested to that of number of animals disrupted in 3 trained at 0.643 mg/kg; Number of animals tested=12. In short, it runs like this: as §2
Assay [17] deals with Rattus norvegicus. Nature of the assay: Percentage of nondisrupted animals selecting drug liver in S-1c trained at 0.215 mg/kg; SDL. In short, it runs like this:
as §3

For assay [18], the system named is Rattus norvegicus. Nature of the assay: Percentage of nondisrupted animals selecting drug liver in 3 trained at 0.429 mg/kg; SDL. In short, it runs like this:
as §3

The test system of assay [19] is Rattus norvegicus. The experiment in a line: Percentage of nondisrupted animals selecting drug liver in 3 trained at 0.857 mg/kg; SDL. The essentials: as §3
In assay [20] the test system is Rattus norvegicus. Nature of the assay: Number of animals tested to that of number of animals disrupted in S-1c trained at 0.857 mg/kg; Number of animals tested=11. The essentials: as §2
Assay [21] has as its system Rattus norvegicus. Nature of the assay: Percentage of nondisrupted animals selecting drug liver in 3 trained at 0.108 mg/kg; SDL. The essentials:
as §3

The test system of assay [22] is Rattus norvegicus. The experiment in a line: Number of animals tested to that of number of animals disrupted in 3 trained at 1.286 mg/kg; Number of animals tested=8. The essentials:
as §2

For assay [23], the species on record is Rattus norvegicus. The experiment in a line: Inhibitory concentration against [3H]- DA uptake in crude rat synaptosomes. The following applies: Brain. The essentials: as §4
In assay [24] the test system is Rattus norvegicus. Nature of the assay: Number of animals tested to that of number of animals disrupted in S-1c trained at 0.429 mg/kg; Number of animals tested=10. The essentials:
as §2

Assay [25] has as its system Rattus norvegicus. Nature of the assay: Number of animals tested to that of number of animals disrupted in 3 trained at 0.108 mg/kg; Number of animals tested=8. In short, it runs like this:
as §2

In assay [26] the test system is Rattus norvegicus. Nature of the assay: Percentage of nondisrupted animals selecting drug liver in S-1c trained at 0.429 mg/kg; SDL.
Assay [27] is filed under the species Rattus norvegicus. Nature of the assay: Tested for drug-discrimination stimulus effect in S-1c trained rats. The essentials:
as §1

The species entered for assay [28] is Rattus norvegicus. Nature of the assay: Tested for drug-discrimination stimulus effect in 3-trained rats.
In assay [29] the test system is Rattus norvegicus. The experiment in a line: Number of animals tested to that of number of animals disrupted in 3 trained at 0.857 mg/kg; Number of animals tested=11. The essentials: as §2
In assay [30] the test system is Rattus norvegicus. Nature of the assay: Number of animals tested to that of number of animals disrupted in S-1c trained at 0.857 mg/kg; Number of animals tested=10. In short, it runs like this: as §2
For assay [31], the species on record is Rattus norvegicus. Nature of the assay: Inhibitory concentration against [3H]- DA uptake, p<0.0001.
Assay [32] deals with Rattus norvegicus. Nature of the assay: Number of animals tested to that of number of animals disrupted in 3 trained at 0.215 mg/kg; Number of animals tested=11. The essentials: as §2
Assay [33] deals with Rattus norvegicus. The experiment in a line: Tested for drug-discrimination stimulus effect at 0.429 mg/kg; 0.24-0.57. The essentials: as §1
Assay [34] concerns Rattus norvegicus. Nature of the assay: Tested for drug-discrimination stimulus effect at 0.215 mg/kg; 0.31-0.74.
Assay [35] concerns Rattus norvegicus. Nature of the assay: Number of animals tested to that of number of animals disrupted in S-1c trained at 0.429 mg/kg; Number of animals tested=11. In short, it runs like this: as §2
Assay [36] deals with Rattus norvegicus. The experiment in a line: Percentage of nondisrupted animals selecting drug liver in 3 trained at 0.215 mg/kg; SDL. The essentials: as §3
Assay [37] deals with Rattus norvegicus. Nature of the assay: Number of animals tested to that of number of animals disrupted in S-1c trained at 0.643 mg/kg; Number of animals tested=10. The essentials: as §2

`CC(N)Cc1ccc2c(c1)OCC2` (stereo not drawn) gave a median effective dose (ED50) with Rattus norvegicus [1] of 0.4 mg/kg. The SDL came to 88% in the assay with Rattus norvegicus [2]; 100% in the assay on Rattus norvegicus [3]; 17% in the assay with Rattus norvegicus [5]; 100% in the assay on Rattus norvegicus [11]; 0% with Rattus norvegicus [12]; 100% in the assay on Rattus norvegicus [14]. The SDL in the assay with Rattus norvegicus [17] is 14%; with Rattus norvegicus [18], 83%; in the assay with Rattus norvegicus [19] it was 90%; in the assay with Rattus norvegicus [21], 0%; in the assay with Rattus norvegicus [26], 57%. Besides, the Activity came to 6 in the assay with Rattus norvegicus [4]; 3 in the assay on Rattus norvegicus [6]; 6 in the assay on Rattus norvegicus [7]; 4 in the assay with Rattus norvegicus [8]; 2 with Rattus norvegicus [9]; 2 in the assay on Rattus norvegicus [10]. Besides, the Activity is reported as 5 in the assay with Rattus norvegicus [16]; 5 in the assay with Rattus norvegicus [20]; 6 with Rattus norvegicus [22]; 3 with Rattus norvegicus [24]; 6 with Rattus norvegicus [25]. The IC50 is 0.98 µM in the assay filed under Rattus norvegicus [13], 0.322 µM in the assay listed under Rattus norvegicus [15] and 2 µM in the assay filed under Rattus norvegicus [23].

In the assay filed under Rattus norvegicus [27], `CCC(Cc1ccc2c(c1)OCO2)NC` (stereo not drawn) displayed an ED50 of 0.79 mg/kg.

In turn, `COc1cc2c(cc1C)CC(N)C2` (stereo not drawn) had an ED50 in the assay listed under Rattus norvegicus [28] of 0.56 mg/kg.

For the compound `CC(N)Cc1ccc2c(c1)CCO2` (stereo not drawn), the Activity with Rattus norvegicus [29] came out at 4; in the assay with Rattus norvegicus [30] it was 4; in the assay with Rattus norvegicus [6], 2; in the assay with Rattus norvegicus [7], 6; in the assay with Rattus norvegicus [32], 8; in the assay on Rattus norvegicus [16] it was 4. Further, the Activity in the assay on Rattus norvegicus [22] was found to be 5; in the assay on Rattus norvegicus [25] it was 3; with Rattus norvegicus [35], 5; with Rattus norvegicus [37], 3. The SDL in the assay on Rattus norvegicus [2] is given as 71%; in the assay with Rattus norvegicus [3], 100%; in the assay with Rattus norvegicus [11], 75%; with Rattus norvegicus [14], 100%; with Rattus norvegicus [17] it was 25%; in the assay on Rattus norvegicus [18], 50%. Further, the SDL in the assay on Rattus norvegicus [19] was determined as 86%; with Rattus norvegicus [21], 0%; with Rattus norvegicus [36], 33%; with Rattus norvegicus [26], 50%. Moreover, the results for the IC50 in the assay filed under Rattus norvegicus [31], in the assay filed under Rattus norvegicus [13] and in the assay filed under Rattus norvegicus [15] were 7.09 µM, 3.24 µM and 0.13 µM, respectively. Moreover, the ED50 with Rattus norvegicus [33] turned out to be 0.37 mg/kg; with Rattus norvegicus [34], 0.48 mg/kg.
